Experimental data from ChEMBL document CHEMBL4270636, “5'-Chloro-2,2'-dihydroxychalcone and related flavanoids as treatments for prostate cancer” (Eur J Med Chem, 2018).
Each block holds one molecule with its values, some of them ahead of it. Activity calls are given as the source filed them. The calls are words filed in the database; no cut-off is given here.

What was measured:
Androgen receptor = target: T1, Androgen receptor (Homo sapiens, UniProt P10275); experiment: Antagonist activity at AR in human LNCAP cells assessed as reduction in DHT-induced transcriptional activation after 24 hrs by luciferase reporter gene assay; format: cell-based
T1 sequence (P10275 whole entry): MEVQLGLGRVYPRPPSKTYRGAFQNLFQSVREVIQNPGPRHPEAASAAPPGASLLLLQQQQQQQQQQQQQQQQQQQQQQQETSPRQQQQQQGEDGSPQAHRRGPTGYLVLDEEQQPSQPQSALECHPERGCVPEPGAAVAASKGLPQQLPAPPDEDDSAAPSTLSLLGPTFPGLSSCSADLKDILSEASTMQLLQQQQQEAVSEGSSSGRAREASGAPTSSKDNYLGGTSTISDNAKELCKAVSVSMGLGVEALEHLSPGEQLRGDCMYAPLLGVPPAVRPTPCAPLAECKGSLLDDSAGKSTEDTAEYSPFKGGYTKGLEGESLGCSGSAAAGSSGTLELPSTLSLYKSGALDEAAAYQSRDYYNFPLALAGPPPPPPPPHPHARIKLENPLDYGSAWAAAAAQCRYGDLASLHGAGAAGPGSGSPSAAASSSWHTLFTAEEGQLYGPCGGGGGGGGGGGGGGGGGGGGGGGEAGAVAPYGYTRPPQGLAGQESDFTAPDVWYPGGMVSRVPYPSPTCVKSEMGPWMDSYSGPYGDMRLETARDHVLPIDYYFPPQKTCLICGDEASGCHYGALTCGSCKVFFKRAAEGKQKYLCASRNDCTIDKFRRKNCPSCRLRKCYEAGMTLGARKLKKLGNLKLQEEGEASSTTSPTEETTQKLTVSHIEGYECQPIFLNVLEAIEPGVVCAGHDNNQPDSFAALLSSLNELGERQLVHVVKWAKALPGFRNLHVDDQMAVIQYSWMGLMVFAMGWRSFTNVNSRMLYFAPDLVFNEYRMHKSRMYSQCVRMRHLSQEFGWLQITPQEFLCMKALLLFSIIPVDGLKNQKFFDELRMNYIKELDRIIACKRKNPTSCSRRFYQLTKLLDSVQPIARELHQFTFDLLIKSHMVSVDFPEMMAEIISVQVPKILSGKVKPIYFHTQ

[1] = target: T2, Androgen receptor (Homo sapiens) (UniProt P10275); experiment: Antagonist activity at AR (unknown origin) expressed in human PC3 cells assessed as reduction in DHT-induced transcriptional activation at 3 to 10 uM after 24 hrs by luciferase reporter gene assay; format: cell-based
T2 sequence (whole entry): T1 sequence (P10275 whole entry)
Method in brief: (§1)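 PC-3 cells (AR-negative) co-transfected with wild-type or AR-V7 expression vector plus PSA promoter-luciferase reporter (pGL3PSAp-5.8, 0.5 ug/well); seeded 50,000/well, transfected after 24 h, treated with compounds ± 1 nM DHT for 24 h from 24 h post-transfection; lysed cells read for luciferase activity by luminometer.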

MDA-MB-231 = experiment: Antiproliferative activity against human MDA-MB-231 cells assessed as reduction in cell growth after 72 hrs by sulforhodamine B assay; format: functional, cell-based; conditions: MDA-MB-231, 72 h
A549 [2] = experiment: Cell cycle arrest in human A549 cells assessed as accumulation at G2/M phase at 3 times IC50 after 24 to 48 hrs by propidium iodide staining based flow cytometry; format: functional
A549 [3] = experiment: Cell cycle arrest in human A549 cells assessed as accumulation at Sub-G1 phase at 3 times IC50 after 24 to 48 hrs by propidium iodide staining based flow cytometry; format: functional
LNCaP [4] = experiment: Antiproliferative activity against human LNCAP cells assessed as reduction in cell growth treated every 2 days for 4 days by hemocytometry; format: functional, cell-based
[5] = Antiproliferative activity against human PC3/TxR/CxR cells assessed as reduction in cell growth treated every 2 days for 4 days by hemocytometry; format: functional, cell-based
[6] = target: T2, Androgen receptor (Homo sapiens); experiment: Antagonist activity at AR in human LNCAP cells assessed as reduction in DHT-induced cell growth at 1 to 3 uM treated for every 2 days for 4 days by hemocytometry; format: cell-based
[7] = Antiproliferative activity against human DU145/TxR/CxR cells assessed as reduction in cell growth treated every 2 days for 4 days by hemocytometry; format: functional, cell-based; conditions: DU-145
LNCaP [8] = experiment: Antiproliferative activity against human LNCAP cells assessed as reduction in cell growth at 10 uM treated every 2 days for 4 days by hemocytometry; format: functional, cell-based
[9] = Antiproliferative activity against human PC3-TxR cells assessed as reduction in cell growth treated every 2 days for 4 days by hemocytometry; format: functional, cell-based
A549 [10] = experiment: Antiproliferative activity against human A549 cells assessed as reduction in cell growth after 72 hrs by sulforhodamine B assay; conditions: A549, 72 h
Homo sapiens = species: Homo sapiens; experiment: Antiproliferative activity against human LNCaP-SF cells assessed as reduction in cell growth at 10 uM treated every 2 days for 4 days by hemocytometry; format: functional, cell-based
Method in brief: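 LNCaP-SF castration-resistant subline cultured 4 days with compound at stated concentrations, with or without 0.1 nM DHT; growth assessed by cell counting.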

[11] = Antiproliferative activity against human KBVIN cells assessed as reduction in cell growth after 72 hrs by sulforhodamine B assay; format: functional, cell-based
MCF7 = experiment: Antiproliferative activity against human MCF7 cells assessed as reduction in cell growth after 72 hrs by sulforhodamine B assay; conditions: MCF7, 72 h
PC-3 [12] = experiment: Antiproliferative activity against human PC3 cells assessed as reduction in cell growth treated every 2 days for 4 days by hemocytometry; format: functional, cell-based
[13] = tested on: Androgen receptor (Homo sapiens), P10275 [UNDEFINED MUTATION]; experiment: Antagonist activity at AR V7 mutant (unknown origin) expressed in human PC3 cells assessed as reduction in DHT-induced transcriptional activation after 24 hrs by luciferase reporter gene assay; format: cell-based; method in brief: as §1
PC-3 [14] = experiment: Antitumor activity against human PC3 cells xenografted in C.B-17 SCID mouse assessed as tumor growth inhibition at 30 mg/kg, ip administered every 4 days measured during compound dosing; format: functional, organism-based
Method in brief: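 Male C.B-17 scid mice (purchased at 7 weeks) given 2.0×10⁶ PC-3 cells in 50% matrigel subcutaneously on dorsal side at 8 weeks; at ~50 mm³ tumor, randomized into groups of 5, dosing from second day at 30 mg/kg i.p. every 4 days; tumor volume and body weight followed; mean ± SD.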

PC-3 [15] = experiment: Cell cycle arrest in human PC3 cells assessed as accumulation at Sub-G1 phase at 2 times IC50 after 24 to 48 hrs by propidium iodide staining based flow cytometry; format: functional
KB = experiment: Antiproliferative activity against human KB cells assessed as reduction in cell growth after 72 hrs by sulforhodamine B assay
[16] = Antiproliferative activity against human DU145-TxR cells assessed as reduction in cell growth treated every 2 days for 4 days by hemocytometry; format: functional, cell-based
DU-145 = experiment: Antiproliferative activity against human DU145 cells assessed as reduction in cell growth treated every 2 days for 4 days by hemocytometry; format: functional, cell-based
[17] = tested on: Androgen receptor (Homo sapiens), P10275 [UNDEFINED MUTATION]; conditions: at 3 to 10 µM
PC-3 [18] = experiment: Cell cycle arrest in human PC3 cells assessed as accumulation at G2/M phase at 200 nM after 24 hrs by propidium iodide staining based flow cytometry; format: functional

SMILES: COc1ccc2c(c1)OC(c1ccccc1O)CC2=O (stereo unspecified)
IC50 (Androgen receptor): > 10 µM

SMILES: O=C1CC(c2ccccc2O)Oc2c(Br)cc(Br)cc21 (stereo unspecified)
IC50 (Androgen receptor): 3.57 µM

SMILES: COc1ccccc1/C=C/C(=O)c1cc(F)ccc1O
IC50 (Androgen receptor): 5.01 µM

SMILES: COc1cc(/C=C/C(=O)c2cc(Cl)ccc2O)ccc1O
IC50 (Androgen receptor): 5.95 µM

SMILES: O=C(/C=C/c1ccc(O)cc1)c1cc(Cl)ccc1O
IC50 (Androgen receptor): 5.92 µM

SMILES: O=C1CC(c2ccccc2O)Oc2cc(O)cc(O)c21 (stereo unspecified)
IC50 (Androgen receptor): > 10 µM

SMILES: COc1ccc(O)c(C(=O)/C=C/c2ccccc2OC)c1
IC50 (LNCaP [4]): 7.25 µM
IC50 (PC-3 [12]): 7.33 µM
IC50 (Androgen receptor): < 1 µM
IC50 (DU-145): > 10 µM

SMILES: O=C1CC(c2ccccc2O)Oc2ccc(Cl)cc21 (stereo unspecified)
IC50 (Androgen receptor): 1.68 µM

SMILES: O=C1CC(c2ccccc2O)Oc2cc(O)ccc21 (stereo unspecified)
IC50 (Androgen receptor): > 10 µM

SMILES: COc1ccccc1/C=C/C(=O)c1cc(I)ccc1O
IC50 (Androgen receptor): 1.72 µM

SMILES: COc1ccc2oc(-c3ccccc3OC)cc(=O)c2c1
IC50 (Androgen receptor): 6.19 µM

SMILES: O=C(/C=C/c1ccccc1O)c1cc(Br)cc(Br)c1O
IC50 (Androgen receptor): 2.87 µM

SMILES: COc1ccc(/C=C\c2cc(OC)c(OC)c(OC)c2)cc1O
Activity (PC-3 [18]): Active

SMILES: O=c1cc(-c2ccccc2O)oc2ccccc12
IC50 (LNCaP [4]): > 10 µM
IC50 (Androgen receptor): < 1 µM

SMILES: COc1ccccc1/C=C/C(=O)c1cc(Cl)ccc1O
IC50 (Androgen receptor): > 10 µM

SMILES: O=C1CC(c2ccccc2O)Oc2ccc(I)cc21 (stereo unspecified)
IC50 (Androgen receptor): 4.26 µM

SMILES: CCCOc1ccccc1/C=C/C(=O)c1cc(Br)ccc1O
IC50 (Androgen receptor): 3.96 µM

SMILES: COc1ccc2c(c1)C(=O)CC(c1ccccc1OC)O2 (stereo unspecified)
IC50 (Androgen receptor): > 10 µM

SMILES: CC(C)Oc1ccccc1/C=C/C(=O)c1cc(Br)ccc1O
IC50 (LNCaP [4]): 4.2 µM
IC50 (PC-3 [12]): 4.16 µM
IC50 (Androgen receptor): < 1 µM
IC50 (DU-145): 5.03 µM

SMILES: COc1ccccc1/C=C/C(=O)c1ccccc1O
IC50 (Androgen receptor): 3.5 µM

SMILES: O=C1CC(c2ccccc2O)Oc2ccc(O)cc21 (stereo unspecified)
IC50 (Androgen receptor): 2.73 µM

SMILES: O=C(/C=C/c1ccccc1)c1cc(Cl)ccc1O
IC50 (Androgen receptor): 1.51 µM

SMILES: CNC(=O)c1ccc(N2C(=S)N(c3ccc(C#N)c(C(F)(F)F)c3)C(=O)C2(C)C)cc1F
Activity (LNCaP [8]): inactive

Second part, led by results:

inhibition [1]: Active
IC50 (MDA-MB-231): 9.7 µM
IC50 (LNCaP [4]): 4.96 µM
Activity [6]: Active
IC50 (A549 [10]): 8.5 µM
IC50 (MCF7): 14.1 µM
IC50 (PC-3 [12]): 1.84 µM
inhibition [13]: Dose-dependent effect
IC50 (Androgen receptor): < 1 µM
IC50 (KB): 16.2 µM
IC50 (DU-145): 6.13 µM
SMILES: COc1ccccc1/C=C/C(=O)c1cc(Br)ccc1O
Activity (A549 [2]): Active
Activity (A549 [3]): inactive
IC50 [5]: 3.73 µM
IC50 [7]: 5.16 µM
Activity (LNCaP [8]): Active
IC50 [9]: 3.76 µM
Activity (Homo sapiens): Active
IC50 [11]: 11.1 µM
TGI (PC-3 [14]): inactive
Activity (PC-3 [15]): Active
IC50 [16]: 4.47 µM

IC50 (MDA-MB-231): 0.0096 µM
SMILES: CC(=O)O[C@H]1C(=O)[C@@]2(C)[C@H]([C@H](OC(=O)c3ccccc3)[C@]3(O)C[C@H](OC(=O)[C@H](O)[C@@H](NC(=O)c4ccccc4)c4ccccc4)C(C)=C1C3(C)C)[C@]1(OC(C)=O)CO[C@@H]1C[C@@H]2O [PACLITAXEL]
IC50 [11]: 1.73 µM

IC50 (Androgen receptor): 1.77 µM
SMILES: O=C1CC(c2ccccc2O)Oc2ccc(Br)cc21 (stereo unspecified)

inhibition [1]: Active
inhibition [17]: inactive
IC50 (LNCaP [4]): 5.45 µM
Activity [6]: Active
IC50 (PC-3 [12]): 2.56 µM
IC50 (Androgen receptor): < 1 µM
IC50 (DU-145): 4.11 µM
SMILES: O=C1CC(c2ccccc2O)Oc2ccccc21 (stereo unspecified) [2'-HYDROXY-FLAVANONE]
Activity (LNCaP [8]): Active
Activity (Homo sapiens): Active

IC50 (Androgen receptor): 1.42 µM
SMILES: O=C(/C=C/c1ccccc1O)c1cc(F)ccc1O

IC50 (Androgen receptor): 5.27 µM
SMILES: CCOc1ccccc1/C=C/C(=O)c1cc(Br)ccc1O

IC50 (Androgen receptor): 5.25 µM
SMILES: COc1ccc(/C=C/C(=O)c2cc(Cl)ccc2O)cc1OC

IC50 (Androgen receptor): 4.36 µM
SMILES: O=C(/C=C/c1ccc2c(c1)OCO2)c1cc(Cl)ccc1O

IC50 (Androgen receptor): 1.64 µM
SMILES: O=C(/C=C/c1ccccc1O)c1cc(I)ccc1O

IC50 (Androgen receptor): 8.69 µM
SMILES: O=C(/C=C/c1ccccc1O)c1cc(Br)ccc1O

IC50 (Androgen receptor): > 10 µM
SMILES: COCOc1ccccc1/C=C/C(=O)c1cc(F)ccc1O
